Measured values: ChEMBL document CHEMBL1153615, “Antiproliferative activity of arborescidine alkaloids and derivatives” (Eur J Med Chem, 2009)

Tests used:
HL-60 = assay: Cytotoxicity against human HL60 cells after 3 days by MTT assay; assay type: functional, cell-based; conditions: HL-60, 72 h
Procedure, shortened: (§1)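 Human ATCC lines (MRC-5 normal lung fibroblasts, AGS gastric adenocarcinoma, HL-60 leukemia, SK-MES-1 lung cancer, J82 bladder carcinoma) seeded at 50,000 cells/mL in 96-well plates. Compounds added one day later in medium at 0 up to 100 µM for 3 days. Read-out by MTT reduction against untreated controls, with etoposide as reference. IC50 reported for S- and R-configured compounds.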

MRC5 = assay: Cytotoxicity against human MRC5 cells after 3 days by MTT assay; assay type: cell-based; conditions: MRC5, 72 h; procedure, shortened: as §1
AGS = assay: Cytotoxicity against human AGS cells after 3 days by MTT assay; assay type: functional, cell-based; conditions: 72 h; procedure, shortened: as §1
SK-MES-1 = assay: Cytotoxicity against human SKMES1 cells after 3 days by MTT assay; assay type: functional, cell-based; conditions: SK-MES-1, 72 h; procedure, shortened: as §1
J82 = assay: Cytotoxicity against human J82 cells after 3 days by MTT assay; assay type: functional, cell-based; conditions: J82, 72 h; procedure, shortened: as §1
KB = assay: Cytotoxicity against human KB cells at 30 uM; assay type: functional

| Compound | IC50 (HL-60) [µM] | IC50 (MRC5) [µM] | IC50 (AGS) [µM] | IC50 (SK-MES-1) [µM] | IC50 (J82) [µM] | Activity (KB) [%] |
| --- | --- | --- | --- | --- | --- | --- |
| COC(=O)N1CCc2c([nH]c3ccccc23)[C@@H]1CCCC(O)CO (stereo not given in full) | > 100 | > 100 | 63.1 | 88.3 | > 100 |  |
| Brc1ccc2c3c([nH]c2c1)[C@@H]1CCCCN1CC3 [ARBORESCIDINE A] | 34.5 | 71.6 | 65.3 | > 100 | > 100 | 100 |
| C=CCCC[C@H]1c2[nH]c3ccccc3c2CCN1C(=O)OC | > 100 | > 100 | > 100 | > 100 | > 100 |  |
| COC(=O)N1CCc2c3n(c4cc(Br)ccc24)[C@@H](O)CCC[C@@H]31 | > 100 | 60 | 22.8 | 18.1 | 16.4 |  |
| CN1CCc2c3n(c4cc(Br)ccc24)[C@@H](O)CCC[C@@H]31 | > 100 | 31.9 | 30.9 | > 100 | > 100 | 100 |
| CN1CCc2c3n(c4ccccc24)[C@@H](O)CCC[C@@H]31 [DESBROMOARBORESCIDINE C] | > 100 | > 100 | > 100 | > 100 | > 100 |  |
| C=CCCCC1=NCCc2c1[nH]c1cc(Br)ccc21 | > 100 | 40.1 | 26.9 | 39.7 | 39.3 |  |
| COC(=O)N1CCc2c3n(c4ccccc24)[C@@H](O)CCC[C@@H]31 | 96.6 | 35.7 | 16.8 | 25.1 | 72.8 |  |
| C=CCCCC1c2[nH]c3ccccc3c2CCN1C (stereo not given) | > 100 | 42.2 | 34.5 | 58.6 | 76.4 |  |
| C=CCCC[C@@H]1NCCc2c1[nH]c1ccccc21 | 69.3 | 20.1 | 14.3 | 19.1 | 25.7 |  |
| COC(=O)N1CCc2c([nH]c3cc(Br)ccc23)[C@@H]1CCCC=O | 99.4 | 53.6 | 21.4 | 48.2 | 74.9 |  |
| C=CCCCC1=NCCc2c1[nH]c1ccccc21 | > 100 | 44.6 | 40.3 | 36.1 | 47.6 |  |
| CN1CCc2c3n(c4cc(Br)ccc24)C=CCC[C@@H]31 | > 100 | > 100 | > 100 | 91.3 | 45.5 | 100 |
| CN1CCc2c3n(c4ccccc24)C=CCC[C@@H]31 [DESBROMOARBORESCIDINEB] | > 100 | 62.6 | 41.7 | 32.3 | 29.5 |  |
| COC(=O)N1CCc2c([nH]c3cc(Br)ccc23)[C@@H]1CCCC(O)CO (stereo not given in full) | > 100 | > 100 | > 100 | > 100 | > 100 |  |
| C=CCCCC1c2[nH]c3cc(Br)ccc3c2CCN1C (stereo not given) | > 100 | 78.9 | 69.9 | 75.8 | 78.8 |  |
| COc1cc([C@@H]2c3cc4c(cc3[C@@H](O[C@@H]3O[C@@H]5CO[C@@H](C)O[C@H]5[C@H](O)[C@H]3O)[C@H]3COC(=O)[C@H]23)OCO4)cc(OC)c1O [ETOPOSIDE] |  |  |  | 2.8 | 2.5 |  |
| C=CCCC[C@@H]1NCCc2c1[nH]c1cc(Br)ccc21 | > 100 | 18.1 | 8.8 | 12.7 | 18.9 |  |
